Laboratory results taken from ChEMBL document CHEMBL3244406, “11,12-Secoprostaglandins. 5. 8-Acetyl- or 8-(1-hydroxyethyl)-12-hydroxy-13-aryloxytridecanoic acids and sulfonamide isosteres as inhibitors of platelet aggregation” (1978).
Active and inactive are the calls of the source. The rule behind the calls is not given here.

Legend:
Platelet [1] = test: Inhibition of bovine collagen-induced platelet aggregation isolated from po treated Hartley guinea pig after 1 hr treatment; format: functional; conditions: Cavia porcellus
Outline: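 Male Hartley guinea pigs (0.6-1.1 kg) dosed orally, suspended in 5 ml/kg EtOH-H2O Emulphor, three animals at each of three doses plus vehicle controls. Cardiac-puncture blood taken 1 h later, pooled per group, PRP spun at 200g for 10 min, platelets matched with PPP.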

Mus musculus [2] = species: Mus musculus; test: (§1) Induction of prostaglandin-like activity in CD-1 mouse ovary assessed as fold increase in [14C]-cAMP formation using ATP-[14C] substrate at 100 ug/ml after 30 mins incubation by PG assay; format: functional; conditions: Female gonad
Mus musculus [3] = species: Mus musculus; test: (§2) Induction of prostaglandin-like activity in CD-1 mouse ovary assessed as fold increase in [14C]-cAMP formation using ATP-[14C] substrate at 25 ug/ml after 30 mins incubation by PG assay; format: functional; conditions: Female gonad
[4] = as §1; format: functional, Female gonad
[5] = (§3) Induction of prostaglandin-like activity in CD-1 mouse ovary assessed as fold increase in [14C]-cAMP formation using ATP-[14C] substrate at 10 ug/ml after 30 mins incubation by PG assay; format: functional, Female gonad
[6] = as §2; format: functional, Female gonad
Platelet [7] = test: Inhibition of bovine collagen-induced platelet aggregation isolated from ip treated Hartley guinea pig after 1 hr treatment; format: functional; conditions: Cavia porcellus
Mus musculus [8] = species: Mus musculus; test: as §3; format: functional; conditions: Female gonad

Question: For `CC(=O)Oc1ccccc1C(=O)O` [ASPIRIN], which ED50 (Platelet [1]) is on record?
Answer: 4.5 mg/kg

Question: With `CC(=O)C(CCCCCCC(=O)O)CCCC(O)COc1cccc(C(F)(F)F)c1` (configuration not stated) as the compound, how does the Activity (Mus musculus [2]) read?
Answer: inactive

Question: What about the ED50 (Platelet [1]) of the same compound?
Answer: > 10 mg/kg

Question: And the Activity (Mus musculus [3])?
Answer: inactive

Question: What does the source list for `CC(O)C(C/C=C\CCCC(=O)O)CCCC(O)COc1ccc(F)cc1` (configuration not stated)?
Answer: fold change (FC) [4]: 3; ED50 (Platelet [1]): 0.12 mg/kg; Activity (Mus musculus [3]): inactive

Question: Which “fold change (FC)” value [4] does the source give for `Cc1ccc(OCC(O)CCCN(CCCCCCC(=O)O)S(C)(=O)=O)cc1` (configuration not stated) here?
Answer: 16

Question: What about the ED50 (Platelet [1]) of the same compound?
Answer: 5 mg/kg

Question: And the “fold change (FC)” value [5]?
Answer: 4

Question: And the “fold change (FC)” value [6]?
Answer: 11

Question: With `CS(=O)(=O)N(CCCCCCC(=O)O)CCCC(O)CSc1ccc(F)cc1` (configuration not stated) as the compound, how does the “fold change (FC)” value [4] read?
Answer: 18

Question: And the ED50 (Platelet [1])?
Answer: 6 mg/kg

Question: And the “fold change (FC)” value [5]?
Answer: 6

Question: What about the “fold change (FC)” value [6] of the same compound?
Answer: 14

Question: With `CC(=O)C(C/C=C\CCCC(=O)O)CCCC(O)COc1ccc(F)cc1` (configuration not stated) as the compound, how does the “fold change (FC)” value [4] read?
Answer: 2

Question: What about the ED50 (Platelet [1]) of the same compound?
Answer: 0.09 mg/kg

Question: And the Activity (Mus musculus [3])?
Answer: inactive

Question: What does the source list for `CS(=O)(=O)N(CCCCCCC(=O)O)CCCC(O)COc1ccccc1` (configuration not stated)?
Answer: fold change (FC) [4]: 3; ED50 (Platelet [1]): 1 mg/kg; Activity (Mus musculus [3]): inactive

Question: For `CS(=O)(=O)N(C/C=C\CCCC(=O)O)C/C=C/C(O)COc1cccc(C(F)(F)F)c1` (configuration not stated), which Activity (Mus musculus [2]) is on record?
Answer: inactive

Question: And the ED50 (Platelet [1])?
Answer: 5 mg/kg

Question: And the Activity (Mus musculus [3])?
Answer: inactive

Question: For `CC(=O)C(CCCCCCC(=O)O)CCCC(O)COc1ccc(C(C)(C)C)cc1` (configuration not stated), which Activity (Mus musculus [2]) is on record?
Answer: inactive

Question: And the ED50 (Platelet [1])?
Answer: 10 mg/kg

Question: What about the Activity (Mus musculus [3]) of the same compound?
Answer: inactive

Question: Which results are given for `CC(O)C(CCCCCCC(=O)O)CCCC(O)COc1ccccc1F` (configuration not stated)?
Answer: Activity (Mus musculus [2]): inactive; ED50 (Platelet [1]): 7.5 mg/kg; Activity (Mus musculus [3]): inactive

Question: With `CC(O)C(CCCCCCC(=O)O)CCCC(O)COc1ccc(F)cc1` (configuration not stated) as the compound, how does the “fold change (FC)” value [4] read?
Answer: 3

Question: And the ED50 (Platelet [1])?
Answer: 1 mg/kg

Question: And the Activity (Mus musculus [3])?
Answer: inactive

Question: What does the source list for `CS(=O)(=O)N(CCCCCCC(=O)O)CCCC(O)COc1cccc(Cl)c1` (configuration not stated)?
Answer: fold change (FC) [4]: 5; ED50 (Platelet [1]): 1 mg/kg; Activity (Mus musculus [3]): inactive

Question: Which results are given for `CC(O)C(CC#CCCCC(=O)O)CCCC(O)COc1ccc(F)cc1` (configuration not stated)?
Answer: fold change (FC) [4]: 2; ED50 (Platelet [1]): 0.04 mg/kg; Activity (Mus musculus [3]): inactive

Question: With `CC(O)C(CCCCCCC(=O)O)CCCC(O)COc1ccc(C(F)(F)F)cc1` (configuration not stated) as the compound, how does the Activity (Mus musculus [2]) read?
Answer: inactive

Question: And the ED50 (Platelet [1])?
Answer: 1 mg/kg

Question: And the Activity (Mus musculus [3])?
Answer: inactive

Question: With `CCCCC[C@H](O)/C=C/[C@H]1[C@H](O)CC(=O)[C@@H]1CCCCCCC(=O)O` [ALPROSTADIL] as the compound, how does the ED50 (Platelet [7]) read?
Answer: 0.02 mg/kg

Question: And the “fold change (FC)” value [5]?
Answer: 60

Question: Which results are given for `CS(=O)(=O)N(CCCCCCC(=O)O)CCCC(O)COc1ccc(Cl)cc1` (configuration not stated)?
Answer: fold change (FC) [4]: 31; ED50 (Platelet [1]): 10 mg/kg; fold change (FC) [5]: 8; fold change (FC) [6]: 21

Question: Which “fold change (FC)” value [4] does the source give for `CS(=O)(=O)N(C/C=C\CCCC(=O)O)C/C=C/C(O)COc1ccc(F)cc1` (configuration not stated) here?
Answer: 11

Question: What about the ED50 (Platelet [1]) of the same compound?
Answer: 0.01 mg/kg

Question: What about the “fold change (FC)” value [5] of the same compound?
Answer: 2

Question: What about the “fold change (FC)” value [6] of the same compound?
Answer: 4

Question: Which results are given for `CS(=O)(=O)N(CCCCCCC(=O)O)CCCC(O)COc1ccccc1F` (configuration not stated)?
Answer: Activity (Mus musculus [2]): inactive; ED50 (Platelet [1]): 0.15 mg/kg; Activity (Mus musculus [3]): inactive

Question: For `CCCCCC(O)CCCC(CCCCCCC(=O)O)C(C)=O` (mixture of isomers), which “fold change (FC)” value [4] is on record?
Answer: 23

Question: What about the ED50 (Platelet [1]) of the same compound?
Answer: 6.5 mg/kg

Question: What about the “fold change (FC)” value [5] of the same compound?
Answer: 11

Question: And the “fold change (FC)” value [6]?
Answer: 14

Question: Which “fold change (FC)” value [4] does the source give for `CC(=O)C(CCCCCCC(=O)O)CCCC(O)COc1ccc(F)cc1` (configuration not stated) here?
Answer: 4

Question: And the ED50 (Platelet [1])?
Answer: 0.5 mg/kg

Question: What about the Activity (Mus musculus [3]) of the same compound?
Answer: inactive

Question: With `COc1ccc(OCC(O)CCCN(CCCCCCC(=O)O)S(C)(=O)=O)cc1` (configuration not stated) as the compound, how does the “fold change (FC)” value [4] read?
Answer: 16

Question: And the ED50 (Platelet [1])?
Answer: > 10 mg/kg

Question: And the Activity (Mus musculus [8])?
Answer: inactive

Question: And the “fold change (FC)” value [6]?
Answer: 3

Question: Which “fold change (FC)” value [4] does the source give for `CS(=O)(=O)N(CCCCCCC(=O)O)CCCC(O)CS(=O)(=O)c1ccc(F)cc1` (configuration not stated) here?
Answer: 3

Question: And the ED50 (Platelet [1])?
Answer: > 10 mg/kg

Question: And the Activity (Mus musculus [3])?
Answer: inactive

Question: Which results are given for `CS(=O)(=O)N(CCCCCCC(=O)O)CCCC(O)COc1cccc(F)c1` (configuration not stated)?
Answer: fold change (FC) [4]: 4; ED50 (Platelet [1]): 1 mg/kg; fold change (FC) [6]: 2

Question: Which Activity (Mus musculus [2]) does the source give for `CC(=O)C(CCCCCCC(=O)O)CCCC(O)COc1ccccc1OCc1ccccc1` (configuration not stated) here?
Answer: inactive

Question: And the ED50 (Platelet [1])?
Answer: > 10 mg/kg

Question: And the Activity (Mus musculus [3])?
Answer: inactive

Question: Which results are given for `CS(=O)(=O)N(CCCCCCC(=O)O)CCCC(O)COc1ccc(F)cc1` (configuration not stated)?
Answer: fold change (FC) [4]: 11; ED50 (Platelet [1]): 0.04 mg/kg; fold change (FC) [5]: 2; fold change (FC) [6]: 7

Question: For `CCCCCC(O)CCCN(CCCCCCC(=O)O)S(C)(=O)=O` (racemic), which “fold change (FC)” value [4] is on record?
Answer: 61

Question: What about the ED50 (Platelet [1]) of the same compound?
Answer: 6 mg/kg

Question: What about the “fold change (FC)” value [5] of the same compound?
Answer: 40

Question: What about the “fold change (FC)” value [6] of the same compound?
Answer: 56

Question: Which “fold change (FC)” value [4] does the source give for `CC(O)C(CCCCCCC(=O)O)CCCC(O)COc1cccc(Cl)c1` (configuration not stated) here?
Answer: 2

Question: And the ED50 (Platelet [1])?
Answer: 7.5 mg/kg

Question: What about the Activity (Mus musculus [3]) of the same compound?
Answer: inactive

Question: With `CC(=O)C(CCCCCCC(=O)O)CCCC(O)COc1ccccc1O` (configuration not stated) as the compound, how does the Activity (Mus musculus [2]) read?
Answer: inactive

Question: What about the ED50 (Platelet [1]) of the same compound?
Answer: 5 mg/kg

Question: What about the Activity (Mus musculus [3]) of the same compound?
Answer: inactive

Question: With `CC(=O)C(CC#CCCCC(=O)O)CCCC(O)COc1ccc(F)cc1` (configuration not stated) as the compound, how does the Activity (Mus musculus [2]) read?
Answer: inactive

Question: And the ED50 (Platelet [1])?
Answer: 0.25 mg/kg

Question: What about the Activity (Mus musculus [3]) of the same compound?
Answer: inactive
